Laboratory results: ChEMBL document CHEMBL2321804, “Development of small-molecule P-gp inhibitors of the N-benzyl 1,4-dihydropyridine type: novel aspects in SAR and bioanalytical evaluation of multidrug resistance (MDR) reversal properties” (Bioorg Med Chem, 2013)
pIC50: −log10 of the molar value.

Legend:
[1] = molecular target: T1, ATP-dependent translocase ABCB1 (Homo sapiens, UniProt P08183); experiment: Inhibition of human MDR1 expressed in mouse L5178Y cells assessed as […] by measuring fluorescence activity ratio at 10 uM preincubated for 10 mins measured after 40 mins relative to control; type: cell-based
T1 sequence (P08183 whole entry): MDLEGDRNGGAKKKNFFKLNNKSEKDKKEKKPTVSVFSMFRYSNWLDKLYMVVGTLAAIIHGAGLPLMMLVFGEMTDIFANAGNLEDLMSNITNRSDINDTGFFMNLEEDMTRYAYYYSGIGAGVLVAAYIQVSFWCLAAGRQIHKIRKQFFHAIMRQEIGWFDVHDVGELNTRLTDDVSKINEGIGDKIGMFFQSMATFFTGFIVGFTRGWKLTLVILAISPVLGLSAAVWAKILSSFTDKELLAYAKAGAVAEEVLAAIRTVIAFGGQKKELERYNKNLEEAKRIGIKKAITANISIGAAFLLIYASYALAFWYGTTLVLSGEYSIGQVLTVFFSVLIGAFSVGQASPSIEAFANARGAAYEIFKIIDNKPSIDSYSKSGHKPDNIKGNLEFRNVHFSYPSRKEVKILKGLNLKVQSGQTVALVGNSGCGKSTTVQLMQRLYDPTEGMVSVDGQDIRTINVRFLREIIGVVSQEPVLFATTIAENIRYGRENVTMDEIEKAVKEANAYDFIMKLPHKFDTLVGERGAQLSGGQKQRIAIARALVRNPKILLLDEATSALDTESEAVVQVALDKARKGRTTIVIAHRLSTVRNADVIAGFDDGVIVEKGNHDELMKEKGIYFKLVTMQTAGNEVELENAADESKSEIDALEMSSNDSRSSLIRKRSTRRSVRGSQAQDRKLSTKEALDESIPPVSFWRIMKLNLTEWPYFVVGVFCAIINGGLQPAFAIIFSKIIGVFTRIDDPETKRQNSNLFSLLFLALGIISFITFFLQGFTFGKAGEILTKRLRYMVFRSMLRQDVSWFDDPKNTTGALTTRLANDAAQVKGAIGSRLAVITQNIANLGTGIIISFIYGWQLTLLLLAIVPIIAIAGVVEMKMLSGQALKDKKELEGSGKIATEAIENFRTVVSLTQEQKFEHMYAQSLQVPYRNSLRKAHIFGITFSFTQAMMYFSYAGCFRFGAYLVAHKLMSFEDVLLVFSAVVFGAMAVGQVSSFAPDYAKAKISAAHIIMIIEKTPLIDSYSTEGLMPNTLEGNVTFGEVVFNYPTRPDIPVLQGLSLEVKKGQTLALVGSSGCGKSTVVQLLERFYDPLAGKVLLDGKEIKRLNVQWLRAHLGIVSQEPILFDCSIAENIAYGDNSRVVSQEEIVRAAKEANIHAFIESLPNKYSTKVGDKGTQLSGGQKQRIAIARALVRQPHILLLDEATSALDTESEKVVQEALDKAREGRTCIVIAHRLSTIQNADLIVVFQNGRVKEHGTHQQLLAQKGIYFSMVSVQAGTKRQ
Outline: (§1)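 Transfected P-gp L5178Y subline and parental cells, 1 x 10^6/mL in serum-free McCoy's 5A, were preincubated 10 min at rt with inhibitor (DMSO stock 1.0 mg/mL). Rhodamine 123 followed (5 µL of 0.5 mM), 40 min at 37 °C, then two PBS washes. Flow cytometry on 1 x 10^4 cells. FAR = MDR/parental uptake, each normalised to its own untreated control.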

[2] = molecular target: T1, ATP-dependent translocase ABCB1; experiment: Inhibition of human MDR1 expressed in mouse L5178Y cells assessed as […] by measuring fluorescence activity ratio at 1 uM preincubated for 10 mins measured after 40 mins relative to control; type: cell-based; outline: as §1
[3] = Cytotoxicity against mouse L5178Y cells expressing p-gp assessed as cell viability at 10 uM after 24 hrs by MTT assay; type: ADME, cell-based; conditions: read-out: Activity
Outline: (§2)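 Parental L5178Y mouse T-lymphoma cells and the human mdr1-transfected P-gp subline were kept in McCoy's 5A with 10% FCS, 2 mM L-glutamine and gentamicin, 37 °C, 5% CO2; the subline also got colchicine 60 ng/mL. Dihydropyridines were added at 1 to 80 µM final, 24 h at 37 °C. MTT was read at 560 nm after SDS/acetic acid/DMSO lysis. Triplicate runs.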

[4] = molecular target: T1, ATP-dependent translocase ABCB1; experiment: Inhibition of human MDR1 expressed mouse L5178Y cells assessed as reduction of liposomal daunorubicin IC50 for cytotoxicity at 10 uM after 24 hrs by MTT assay; type: cell-based
[5] = molecular target: T1, ATP-dependent translocase ABCB1; experiment: Inhibition of human MDR1 expressed mouse L5178Y cells assessed as reduction of liposomal daunorubicin IC50 for cytotoxicity at 2.5 uM after 24 hrs by MTT assay; type: cell-based
Outline: (§3)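 Liposomal daunorubicin (DaunoXome) was tested in the P-gp overexpressing L5178Y subline after preincubation with inhibitor at 2.5 µM or higher levels, 24 h at 37 °C, 5% CO2. Readout was MTT, lysis, then A560. IC50 came from mean percent growth inhibition of triplicate runs.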

[6] = Cytotoxicity against mouse L5178Y cells expressing p-gp assessed as cell viability at 2.5 uM after 24 hrs by MTT assay; type: ADME, cell-based; conditions: read-out: Activity; outline: as §2
[7] = Cytotoxicity against mouse L5178Y cells assessed as cell viability at 2.5 uM after 24 hrs by MTT assay; type: cell-based; conditions: read-out: Activity; outline: as §2
[8] = Cytotoxicity against mouse L5178Y cells assessed as cell viability at 10 uM after 24 hrs by MTT assay; type: cell-based; conditions: read-out: Activity; outline: as §2
[9] = molecular target: T1, ATP-dependent translocase ABCB1; experiment: Inhibition of human MDR1 expressed mouse L5178Y cells assessed as reduction of liposomal daunorubicin IC50 for cytotoxicity at 1 uM after 24 hrs by MTT assay; type: cell-based; parameters: scale not given: the % may be the effect or the level left
[10] = molecular target: T1, ATP-dependent translocase ABCB1; experiment: Inhibition of human MDR1 expressed mouse L5178Y cells assessed as reduction of liposomal daunorubicin IC50 for cytotoxicity at 5 to 10 uM after 24 hrs by MTT assay; type: cell-based; outline: as §3
[11] = molecular target: T1, ATP-dependent translocase ABCB1; experiment: Inhibition of human MDR1 expressed mouse L5178Y cells assessed as reduction of daunorubicin IC50 for cytotoxicity at 5 to 10 uM after 24 hrs by MTT assay; type: cell-based
Outline: (§4)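 Daunorubicin at 0.01 to 10 µM was combined with inhibitor at 2.5, 5 or 10 µM in the P-gp overexpressing L5178Y subline, 24 h at 37 °C, 5% CO2. Readout was MTT (4 h), SDS/acetic acid/DMSO lysis, A560. IC50 came from mean percent growth inhibition, n = 3.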

[12] = molecular target: T1, ATP-dependent translocase ABCB1; experiment: Inhibition of human MDR1 expressed mouse L5178Y cells assessed as reduction of daunorubicin IC50 for cytotoxicity at 2.5 uM after 24 hrs by MTT assay; type: cell-based; parameters: scale not given: the % may be the effect or the level left; outline: as §4
[13] = tested on: L5178Y; experiment: Cytotoxicity against mouse L5178Y cells expressing p-gp after 24 hrs by MTT assay; type: functional, cell-based
Outline: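 Daunorubicin, 0.01 to 10 µM, was given to the P-gp expressing L5178Y subline (McCoy's 5A, 10% FCS, colchicine 60 ng/mL) in 96-well plates, 24 h at 37 °C, 5% CO2. MTT (5 mg/mL stock) was added for 4 h, cells were lysed 30 min in SDS/acetic acid/DMSO, and A560 was read. IC50 came from mean percent growth inhibition of triplicate runs.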

[14] = tested on: L5178Y; experiment: Cytotoxicity against mouse L5178Y cells after 24 hrs by MTT assay; type: functional, cell-based
Outline: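 Mouse T-lymphoma L5178Y parental cells and the mdr1-transfected L5178Y mdr subline were grown in McCoy's 5A with 10% FCS (mdr subline kept in colchicine 60 ng/mL). Compounds were tested at 1 to 80 µM final for 24 h at 37 °C in 5% CO2. MTT was added for 4 h, then SDS/acetic acid/DMSO lysis and A560 read-out. Run in triplicate.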

[15] = tested on: L5178Y; experiment: Ratio of IC50 for mouse L5178Y cells expressing p-gp to IC50 for mouse L5178Y cells; type: functional
Outline: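 Parental L5178Y and P-gp-expressing L5178Y mdr cells were exposed to daunorubicin at 0.01–10 µM plus P-gp inhibitor for 24 h at 37 °C in 5% CO2. Viability was read by MTT (4 h) with SDS/acetic acid/DMSO lysis and A560. IC50s came from mean percent growth inhibition in triplicate, and the ratio is the mdr-line IC50 over the parental IC50.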

Compound	RFU [1]	RFU [2]	also measured
COC(=O)C1=CN(Cc2cccc3ccccc23)C=CC1c1ccccc1 (configuration not stated)	2.19	1.19	–
CCOC(=O)C1=CN(Cc2cccc3ccccc23)C=CC1c1ccccc1 (configuration not stated)	2.74	1.28	–
COC(=O)C1=CN(Cc2ccccc2)C=CC1c1cccc2ccccc12 (configuration not stated)	2.35	1.22	–
CCOC(=O)C1=CN(Cc2ccccc2)C=CC1c1cccc2ccccc12 (configuration not stated)	3.45	1.43	–
CCOC(=O)C1=CN(Cc2ccccc2)C=CC1c1cccc(C(F)(F)F)c1 (configuration not stated)	2.33	1.17	–
COC(=O)C1=CN(Cc2ccccc2)C=CC1c1ccc(C)cc1 (configuration not stated)	1.88	1.11	–
COC(=O)C1=CN(Cc2ccccc2)C=CC1c1ccccc1OC (configuration not stated)	1.76	1.13	–
COC(=O)C1=CN(Cc2ccccc2)C=CC1c1ccc(OC)cc1 (configuration not stated)	2.95	0.85	–
CCOC(=O)C1=CN(Cc2ccccc2)C=CC1c1ccc(C)cc1 (configuration not stated)	2.54	1.34	–
CCOC(=O)C1=CN(Cc2ccccc2)C=CC1c1ccccc1OC (configuration not stated)	2.38	1.18	–
CCOC(=O)C1=CN(Cc2ccccc2)C=CC1c1ccc(OC)cc1 (configuration not stated)	3.13	1.52	–
COC(=O)C1=CN(Cc2ccccc2OC)C=CC1c1ccccc1 (configuration not stated)	3.97	1.82	–
COC(=O)C1=CN(Cc2ccc(OC)cc2)C=CC1c1ccccc1 (configuration not stated)	4.13	1.5	–
COC(=O)C1=CN(Cc2ccc(C)cc2)C=CC1c1ccccc1 (configuration not stated)	7.8	1.72	viability at 24 h, 10 µM [3]: 75%; Activity [4]: Active; Activity [5]: Active; viability at 24 h, 2.5 µM [6]: 81%; viability at 24 h, 2.5 µM [7]: 95%; viability at 24 h, 10 µM [8]: 75%
CCOC(=O)C1=CN(Cc2ccccc2OC)C=CC1c1ccccc1 (configuration not stated)	4.64	1.72	–
CCOC(=O)C1=CN(Cc2ccc(OC)cc2)C=CC1c1ccccc1 (configuration not stated)	4.89	1.32	Activity [9]: > 60%; viability at 24 h, 10 µM [3]: 85%; Activity [4]: Active; Activity [5]: Active; viability at 24 h, 2.5 µM [7]: 97%; viability at 24 h, 10 µM [8]: 100%; Activity [10]: Active
CCOC(=O)C1=CN(Cc2ccc(C)cc2)C=CC1c1ccccc1 (configuration not stated)	7.8	2.54	Activity [11]: Active; Activity [4]: Active; Activity [12]: > 50%
COC(=O)C1=CN(Cc2ccccc2)C=CC1c1cccc(Cl)c1 (configuration not stated)	1.39	1.12	–
COC(=O)C1=CN(Cc2ccccc2)C=CC1c1cccc(Br)c1 (configuration not stated)	1.22	1.05	–
COC(=O)C1=CN(Cc2ccccc2)C=CC1c1cccc(C(F)(F)F)c1 (configuration not stated)	1.53	1.05	–
CCOC(=O)C1=CN(Cc2ccccc2)C=CC1c1cccc(Cl)c1 (configuration not stated)	2.67	1.25	–
CCOC(=O)C1=CN(Cc2ccccc2)C=CC1c1cccc(Br)c1 (configuration not stated)	2.76	1.27	–
COc1cccc2c1C(=O)c1c(O)c3c(c(O)c1C2=O)C[C@@](O)(C(C)=O)C[C@@H]3O[C@H]1C[C@H](N)[C@H](O)[C@H](C)O1 (stereo in doubt; form 1) [DAUNORUBICIN]	–	–	pIC50 [13]: 5.63; pIC50 [14]: 6.52
COc1cccc2c1C(=O)c1c(O)c3c(c(O)c1C2=O)C[C@@](O)(C(C)=O)C[C@@H]3O[C@H]1C[C@H](N)[C@H](O)[C@H](C)O1 (stereo in doubt; form 2) [DAUNORUBICIN]	–	–	pIC50 [13]: 5.11; Ratio IC50 [15]: >10; pIC50 [14]: 6.14
COc1ccc(CCN(C)CCCC(C#N)(c2ccc(OC)c(OC)c2)C(C)C)cc1OC (configuration not stated) [VERAPAMIL]	2.94	0.89	–
